Source: ChEMBL document CHEMBL1129428 (J Med Chem, 1996)
Values joined by “and” are separate entries in the source; they are usually repeats but may differ in a detail not shown here. Equal values may be shown once.

How the values were obtained:
[1] = Partition coefficient (logP); format: physicochemical; conditions: octanol/water
How it was run: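 Partition between 1-octanol and buffer at pH 7.4, with solutions prepared in 1-octanol before buffer is added. Quantified by UV, using λmax and ε values measured in 1-octanol.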

Mus musculus [2] = test: Anticonvulsant activity after intraperitoneal injection into mice measured in a maximal electroshock scree (MES) screen; format: functional
Rattus norvegicus [3] = test: Compound was tested for anticonvulsant activity after Oral Administration into Rats by using MES screen test after 4h,dose 50 mg/kg; No activity was demonstarted; format: functional, organism-based; design: dose 50 mg/kg
How it was run: (§1)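 Rats received the compound orally. […] Rats were tested in the MES screen at 0.25, 0.5, 1, 2 and 4 h. Each value is the number of rats protected out of 4. The test followed NINDS procedures.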

Rattus norvegicus [4] = test: Compound was tested for anticonvulsant activity after Oral Administration into Rats by using MES screen test after 2h,dose 50 mg/kg; No activity was demonstarted; format: functional, organism-based; design: dose 50 mg/kg; how it was run: as §1
Rattus norvegicus [5] = test: Compound was tested for anticonvulsant activity after Oral Administration into Rats by using MES screen test after 0.25h,dose 50 mg/kg; No activity was demonstarted; format: functional, organism-based; design: dose 50 mg/kg; how it was run: as §1
Rattus norvegicus [6] = test: Compound was tested for anticonvulsant activity after Oral Administration into Rats by using MES screen test after 0.5h,dose 50 mg/kg; No activity was demonstarted; format: functional, organism-based; design: dose 50 mg/kg; how it was run: as §1
Rattus norvegicus [7] = test: Compound was tested for anticonvulsant activity after Oral Administration into Rats by using MES screen test after 1h,dose 50 mg/kg; No activity was demonstarted; format: functional, organism-based; design: dose 50 mg/kg; how it was run: as §1
Mus musculus [8] = test: Anticonvulsant activity after intraperitoneal injection into mice by using MES screen test after 0.5 hr; format: functional
Mus musculus [9] = test: Toxicity after intraperitoneal injection into mice by using toxicity screen test after 0.5 hr; format: organism-based; conditions: in vivo, ip
How it was run: (§2)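 Mice injected intraperitoneally at 30, 100 and 300 mg/kg and examined 0.5 and 4 h afterwards. Each entry is the minimum dose giving activity (MES protection, scPTZ protection, or rotorod failure for neurotoxicity) in half or more of the mice. Activity is called absent if nothing occurs at 300 mg/kg.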

Mus musculus [10] = test: Compound was tested for toxicity after intraperitoneal injection into mice by using toxicity screen test after 4 hr; format: organism-based; conditions: in vivo, ip; how it was run: as §2
Rattus norvegicus [11] = test: Compound was tested for anticonvulsant activity after Oral Administration into Rats by using MES screen test after 0.25h,dose 12.5 mg/kg; No activity was demonstarted; format: functional, organism-based; design: dose 12.5 mg/kg; how it was run: as §1
Rattus norvegicus [12] = test: Compound was tested for anticonvulsant activity after Oral Administration into Rats by using MES screen test after 4h,dose 12.5 mg/kg; number of rats out of four which were protected; format: functional; how it was run: as §1
Rattus norvegicus [13] = test: Anticonvulsant activity after oral administration into rats; format: functional; design: concentration or dose not given beside the values
Rattus norvegicus [14] = test: Compound was tested for anticonvulsant activity after Oral Administration into Rats by using MES screen test after 1h,dose 12.5 mg/kg; number of rats out of four which were protected; format: functional; how it was run: as §1
Rattus norvegicus [15] = test: Compound was tested for anticonvulsant activity after Oral Administration into rat by using MES screen test after 1 hr; format: functional
How it was run: (§3)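 Rats dosed orally, typically at 50 mg/kg first, then mostly 12.5 mg/kg (some compounds at 30 mg/kg), and tested by maximal electroshock. Four rats per compound, scored at 0.25, 0.5, 1, 2 and 4 h as the number of rats protected out of 4.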

[16] = Compound was tested for toxicity after oral administration in rat by using neurotoxicity screen test after 0.25-24 hr; format: organism-based; conditions: in vivo
How it was run: (§4)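 Rat neurotoxicity after oral dosing, observed at 0.25, 0.5, 1, 2, 4, 6, 8 and 24 h (8 h omitted for one compound).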

[17] = (§5) Protection index = TD50/ED50 (MES); format: ADME, organism-based; conditions: rat, in vivo; read-out: PI
Rattus norvegicus [18] = test: Compound was tested for anticonvulsant activity after Oral Administration into Rats by using MES screen test after 2h,dose 12.5 mg/kg; number of rats out of four which were protected; format: functional; how it was run: as §1
Rattus norvegicus [19] = test: Compound was tested for anticonvulsant activity after Oral Administration into Rats by using MES screen test after 4h,dose 50 mg/kg; number of rats out of four which were protected; format: functional; how it was run: as §1
Rattus norvegicus [20] = test: Compound was tested for anticonvulsant activity after Oral Administration into Rats by using MES screen test after 2h,dose 50 mg/kg; number of rats out of four which were protected; format: functional; how it was run: as §1
Mus musculus [21] = test: Anticonvulsant activity after intraperitoneal injection into mice by using MES screen test after 0.25 hr; format: functional
Mus musculus [22] = test: Compound was tested for anticonvulsant activity after intraperitoneal injection into mice by using scPTZ screen test after 0.25 hr; format: functional; conditions: ip
How it was run: (§6)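 Quantitative intraperitoneal mouse testing in the MES, scPTZ or rotorod neurotoxicity screens at the peak time given for each compound (0.25–2 h). ED50 or TD50 reported in mg/kg with 95% CI and slope (SE).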

[23] = Compound was tested for toxicity after intraperitoneal injection into mice by using neurotoxicity screen test after 1 hr; format: organism-based; conditions: mouse, in vivo, ip; how it was run: as §6
Rattus norvegicus [24] = test: Compound was tested for anticonvulsant activity after Oral Administration into Rats by using MES screen test after 4h,dose 30 mg/kg; number of rats out of four which were protected; format: functional; how it was run: as §1
Rattus norvegicus [25] = test: Compound was tested for anticonvulsant activity after Oral Administration into Rats by using MES screen test after 0.25h,dose 30 mg/kg; number of rats out of four which were protected; format: functional; how it was run: as §1
Rattus norvegicus [26] = test: Compound was tested for anticonvulsant activity after Oral Administration into Rats by using MES screen test after 2h,dose 30 mg/kg; number of rats out of four which were protected; format: functional; how it was run: as §1
Rattus norvegicus [27] = test: Compound was tested for anticonvulsant activity after Oral Administration into Rats by using MES screen test after 0.5h,dose 30 mg/kg; number of rats out of four which were protected; format: functional; how it was run: as §1
Rattus norvegicus [28] = test: Compound was tested for anticonvulsant activity after Oral Administration into Rats by using MES screen test after 1h,dose 30 mg/kg; number of rats out of four which were protected; format: functional; how it was run: as §1
Rattus norvegicus [29] = test: Compound was tested for anticonvulsant activity after Oral Administration into rat by using MES screen test after 4 hr; format: functional; how it was run: as §3
[30] = Protection index = TD50/ED50; format: ADME; conditions: read-out: PI
[31] = Protection index = TD50/ED50 (MES); conditions: mouse, in vivo; read-out: PI
Mus musculus [32] = test: Anticonvulsant activity after intraperitoneal injection into mice by using scPTZ screen after 0.5 hr; format: functional
Mus musculus [33] = test: Compound was tested for anticonvulsant activity after intraperitoneal injection into mice by using MES screen test after 1 hr; format: functional; conditions: ip; how it was run: as §6
Mus musculus [34] = test: Compound was tested for anticonvulsant activity after intraperitoneal injection into mice by using scPTZ screen test after 2 hr; format: functional; conditions: ip; how it was run: as §6
[35] = Compound was tested for toxicity after intraperitoneal injection into mice by using neurotoxicity screen test after 2 hr; format: organism-based; conditions: mouse, in vivo, ip; how it was run: as §6
Rattus norvegicus [36] = test: Compound was tested for anticonvulsant activity after Oral Administration into rat by using MES screen test after 2 hr; format: functional; how it was run: as §3
[37] = Compound was tested for toxicity after oral administration in rat by using neurotoxicity screen test after 4 hr; format: organism-based; conditions: in vivo; how it was run: as §4
Rattus norvegicus [38] = species: Rattus norvegicus; test: as §5; format: ADME, organism-based; conditions: in vivo
[39] = Compound was tested for toxicity after oral administration in rat by using neurotoxicity screen test after 2 hr; format: organism-based; conditions: in vivo; how it was run: as §4
[40] = as §5; format: ADME; conditions: read-out: TI

Structure (SMILES) | logP [1] | Dose (Mus musculus [2]) | Activity (Rattus norvegicus [5]) | Activity (Rattus norvegicus [6]) | Activity (Rattus norvegicus [7]) | Dose (Mus musculus [8]) | Dose (Mus musculus [9]) | Dose (Mus musculus [10]) | Activity (Rattus norvegicus [11]) | Activity (Rattus norvegicus [12]) | Activity (Rattus norvegicus [13]) | Activity (Rattus norvegicus [14]) | Activity (Rattus norvegicus [18]) | ED50 (Mus musculus [22]) | selectivity ratio [30] | selectivity ratio [31] | Dose (Mus musculus [32]) | ED50 (Mus musculus [33]) | TD50 at 2 h [35] | ED50 (Rattus norvegicus [36]) | further results
Cc1cccc(Oc2ccc(/C=N/NC(N)=O)cc2)c1 |  | 100 mg/kg |  |  |  | 30 mg/kg | 100 mg/kg | 300 mg/kg | No activity | 2 | 4 | 4 | 3 |  |  |  |  |  |  |  | ED50 (Rattus norvegicus [15]): 3.07 mg/kg; TD50 [16]: > 500 mg/kg; selectivity ratio [17]: > 163
C/C(=N/NC(N)=O)c1ccc(Oc2ccccc2)cc1 |  | 100 mg/kg |  |  |  | 30 mg/kg | 100 mg/kg | 100 mg/kg |  |  |  |  |  | 43.3 mg/kg | 1.7 | 8.09 |  |  |  |  | ED50 (Mus musculus [21]): 9.08 mg/kg; TD50 at 1 h [23]: 73.5 mg/kg; Activity (Rattus norvegicus [24]): 4; Activity (Rattus norvegicus [25]): 4; Activity (Rattus norvegicus [26]): 4; Activity (Rattus norvegicus [27]): 4; Activity (Rattus norvegicus [28]): 4; ED50 (Rattus norvegicus [29]): 9.73 mg/kg
CC/C(=N/NC(N)=O)c1ccc(Oc2ccc(F)cc2)cc1 |  | 30 mg/kg |  |  |  | 30 mg/kg | 300 mg/kg | 100 mg/kg | No activity | 4 | 2 | 4 | 4 |  | 2.75 |  | 100 mg/kg | 5.46 mg/kg | 35.3 mg/kg | 4.25 mg/kg | ED50 (Mus musculus [34]): 12.8 mg/kg; TD50 at 4 h [37]: > 72 mg/kg; PI (Rattus norvegicus [38]): 6.45 and 16.9

Continued, in another order:

logP [1] | Structure (SMILES) | Dose (Mus musculus [2]) | Activity (Rattus norvegicus [5]) | Activity (Rattus norvegicus [6]) | Activity (Rattus norvegicus [7]) | Dose (Mus musculus [8]) | Dose (Mus musculus [9]) | Dose (Mus musculus [10]) | Activity (Rattus norvegicus [11]) | Activity (Rattus norvegicus [12]) | Activity (Rattus norvegicus [13]) | Activity (Rattus norvegicus [14]) | Activity (Rattus norvegicus [18]) | ED50 (Mus musculus [22]) | selectivity ratio [30] | selectivity ratio [31] | Dose (Mus musculus [32]) | ED50 (Mus musculus [33]) | TD50 at 2 h [35] | ED50 (Rattus norvegicus [36]) | further results
2.07 | NC(=O)N/N=C\c1cccc(Oc2ccccc2)c1 | 300 mg/kg | No activity | No activity | No activity |  |  |  |  |  |  |  |  |  |  |  |  |  |  |  | Activity (Rattus norvegicus [3]): No activity; Activity (Rattus norvegicus [4]): No activity
1.92 | NC(=O)N/N=C/c1ccc(Oc2ccc(Oc3ccccc3)cc2)cc1 | 300 mg/kg | No activity | No activity | No activity |  |  |  |  |  |  |  |  |  |  |  |  |  |  |  | Activity (Rattus norvegicus [19]): 1; Activity (Rattus norvegicus [20]): 1
2.03 | C/C(=N/NC(N)=O)c1ccc(Oc2ccc(F)cc2)cc1 | 30 mg/kg |  |  |  | 30 mg/kg | 300 mg/kg | 100 mg/kg | No activity | 4 | 4 | 4 | 4 | > 80 mg/kg |  | 5.22 | 100 mg/kg | 11.6 mg/kg | 60.7 mg/kg | 3.37 mg/kg | TD50 at 2 h [39]: 109 mg/kg; selectivity ratio [40]: 32.3
